According to PMC12612033 (Scientific Reports, 2025):

Each molecule was assayed against T1, α-glucosidase (Saccharomyces cerevisiae, UniProt P53341) (assay: α-Glucosidase kinetic study). Settings: Lineweaver–Burk plot; Km increases, Vmax unchanged.
Type: biochemical

T1 sequence (P53341 whole entry): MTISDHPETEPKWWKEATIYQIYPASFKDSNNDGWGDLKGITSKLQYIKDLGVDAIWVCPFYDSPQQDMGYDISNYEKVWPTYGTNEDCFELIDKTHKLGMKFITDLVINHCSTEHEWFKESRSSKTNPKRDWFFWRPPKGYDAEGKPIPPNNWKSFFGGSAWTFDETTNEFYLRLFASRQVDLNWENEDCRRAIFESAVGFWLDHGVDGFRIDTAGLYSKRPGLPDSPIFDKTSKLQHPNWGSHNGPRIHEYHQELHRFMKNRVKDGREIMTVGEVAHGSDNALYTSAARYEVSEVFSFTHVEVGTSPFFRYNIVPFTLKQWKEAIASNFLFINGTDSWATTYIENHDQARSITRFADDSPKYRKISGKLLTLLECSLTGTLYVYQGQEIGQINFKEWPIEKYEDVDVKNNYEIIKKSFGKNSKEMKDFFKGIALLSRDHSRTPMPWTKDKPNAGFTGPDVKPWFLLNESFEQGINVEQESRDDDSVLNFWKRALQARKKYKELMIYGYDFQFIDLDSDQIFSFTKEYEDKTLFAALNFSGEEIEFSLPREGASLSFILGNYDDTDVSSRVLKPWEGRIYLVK

Question: `Nc1c(-c2ccc(Cl)cc2)nc2ncnn2c1-c1ccc(Cl)cc1` [9s, 5,7-Bis(4-chlorophenyl)-[1,2,4]triazolo[1,5-a]pyrimidin-6-amine] was tested. Which Mode of inhibition did it give?
Answer: The Mode of inhibition was “competitive”.

These molecules were tested against Saccharomyces cerevisiae α-glucosidase (Saccharomyces cerevisiae, UniProt P53341) (assay: α-Glucosidase inhibition assay). Settings: not given.
Sequence of Saccharomyces cerevisiae α-glucosidase (P53341 whole entry): as above
Type: biochemical

Question: How did the IC50 turn out when `Nc1c(-c2ccccc2)nc2ncnn2c1-c1ccccc1` [9a, 5,7-Diphenyl-[1,2,4]triazolo[1,5-a]pyrimidin-6-amine] was run?
Answer: Its IC50 is 97.02 ± 0.83 µM.

Question: How did the IC50 turn out when `COc1ccc(-c2c(N)c(-c3ccccc3)nc3ncnn23)cc1` [9b, 7-(4-Methoxyphenyl)-5-phenyl-[1,2,4]triazolo[1,5-a]pyrimidin-6-amine] was run?
Answer: The IC50 was 70.85 ± 0.27 µM.

Question: Which IC50 does the source give for `Nc1c(-c2ccccc2)nc2ncnn2c1-c1ccc(Cl)cc1` [9c, 7-(4-Chlorophenyl)-5-phenyl-[1,2,4]triazolo[1,5-a]pyrimidin-6-amine] here?
Answer: Its IC50 is 56.2 ± 0.68 µM.

Question: For `Nc1c(-c2ccccc2)nc2ncnn2c1-c1ccc(Br)cc1` [9f, 7-(4-Bromophenyl)-5-phenyl-[1,2,4]triazolo[1,5-a]pyrimidin-6-amine], which IC50 is on record?
Answer: Its IC50 is 65.09 ± 0.38 µM.

Question: With `Nc1c(-c2ccccc2)nc2ncnn2c1-c1cccs1` [9g, 5-Phenyl-7-(thiophen-2-yl)-[1,2,4]triazolo[1,5-a]pyrimidin-6-amine] as the molecule, how does the IC50 read?
Answer: Its IC50 is 140 ± 1.55 µM.

Question: How did the IC50 turn out when `Cc1ccc(-c2nc3ncnn3c(-c3ccccc3)c2N)cc1` [9h, 7-Phenyl-5-(p-tolyl)-[1,2,4]triazolo[1,5-a]pyrimidin-6-amine] was run?
Answer: The IC50 was 94.52 ± 0.72 µM.

Question: How did the IC50 turn out when `Cc1ccc(-c2nc3ncnn3c(-c3cccs3)c2N)cc1` [9l, 7-(Thiophen-2-yl)-5-(p-tolyl)-[1,2,4]triazolo[1,5-a]pyrimidin-6-amine] was run?
Answer: The IC50 was 151.3 ± 0.56 µM.

Question: With `COc1ccc(-c2nc3ncnn3c(-c3ccccc3)c2N)cc1` [9m, 5-(4-Methoxyphenyl)-7-phenyl-[1,2,4]triazolo[1,5-a]pyrimidin-6-amine] as the molecule, how does the IC50 read?
Answer: Its IC50 is 72.4 ± 0.98 µM.

Question: For `COc1ccc(-c2nc3ncnn3c(-c3ccc(OC)cc3)c2N)cc1` [9n, 5,7-Bis(4-methoxyphenyl)-[1,2,4]triazolo[1,5-a]pyrimidin-6-amine], which IC50 is on record?
Answer: Its IC50 is 52.66 ± 0.3 µM.

Question: `COc1ccc(-c2nc3ncnn3c(-c3ccc(Cl)cc3)c2N)cc1` [9o, 7-(4-Chlorophenyl)-5-(4-methoxyphenyl)-[1,2,4]triazolo[1,5-a]pyrimidin-6-amine] was tested. Which IC50 did it give?
Answer: The IC50 was 37.18 ± 0.23 µM.

Question: How did the IC50 turn out when `Nc1c(-c2ccc(Cl)cc2)nc2ncnn2c1-c1ccccc1` [9q, 5-(4-Chlorophenyl)-7-phenyl-[1,2,4]triazolo[1,5-a]pyrimidin-6-amine] was run?
Answer: Its IC50 is 58.11 ± 0.34 µM.

Question: With `COc1ccc(-c2c(N)c(-c3ccc(Cl)cc3)nc3ncnn23)cc1` [9r, 5-(4-Chlorophenyl)-7-(4-methoxyphenyl)-[1,2,4]triazolo[1,5-a]pyrimidin-6-amine] as the molecule, how does the IC50 read?
Answer: The IC50 was 41.5 ± 0.56 µM.

Question: `Nc1c(-c2ccc(Cl)cc2)nc2ncnn2c1-c1ccc(Cl)cc1` [9s, 5,7-Bis(4-chlorophenyl)-[1,2,4]triazolo[1,5-a]pyrimidin-6-amine] was tested. Which IC50 did it give?
Answer: The IC50 was 24.32 ± 0.18 µM.

What follows are molecules tested against T1, α-glucosidase (assay: Circular dichroism spectroscopy of α-glucosidase secondary structure). Settings: CD, α-glucosidase in the presence of 9s.
Procedure, shortened: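 Far-UV CD spectra (190–240 nm) recorded for yeast α-glucosidase alone and for its complex with the test compound. Spectra were deconvoluted into α-helix, β-sheet, β-turn and random-coil fractions, and the complex was compared with native enzyme.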

Question: `Nc1c(-c2ccc(Cl)cc2)nc2ncnn2c1-c1ccc(Cl)cc1` [9s, 5,7-Bis(4-chlorophenyl)-[1,2,4]triazolo[1,5-a]pyrimidin-6-amine] was tested. Which “Random coils content of α-glucosidase” value did it give?
Answer: Its value is 0%.

Question: And the “α-Helix content of α-glucosidase” value?
Answer: Its value is 41.2%.

Question: What about the “β-Turn content of α-glucosidase” value of the same molecule?
Answer: The value was 51.4%.

Each molecule was assayed on α-amylase (assay: α-Amylase inhibition assay). Settings: at a concentration of 100 µM, mean ± SD.
Type: biochemical

Question: How did the “Inhibition of α-amylase activity (%)” value turn out when `C[C@H]1O[C@H](O[C@H]2[C@H](O)[C@@H](O)[C@@H](O[C@H]3[C@H](O)[C@@H](O)C(O)O[C@@H]3CO)O[C@@H]2CO)[C@H](O)[C@@H](O)[C@@H]1N[C@H]1C=C(CO)[C@@H](O)[C@H](O)[C@H]1O` (stereo partly drawn) [Acarbose] was run?
Answer: Its value is 50.1 ± 0.5%.
